In data set [1] the target is Transient receptor potential cation channel subfamily V member 1 (Homo sapiens, UniProt Q8NER1). Description: Antagonist activity at human recombinant TRPV1 expressed in HEK293 cells assessed as inhibition of capsaicin-induced calcium mobilization by FLIPR assay. On the technique in general: A change in cytosolic calcium serves as a functional read-out for many receptors and channels.

The nature of data set [2]: Solubility in 0.1 N HCL after 4 hrs by HPLC/MS analysis. It counts as physicochemical.
Data set [3] in a line: Half life in rat at 2.7 mg/kg, iv and 2 mg/kg, po. Type of data set: ADME, organism-based. Particulars: in vivo.
Data set [4] is filed under the species Rattus norvegicus. The experiment in a line: Analgesic activity against carrageenan-induced thermal hyperalgesia in rat. The conditions noted are these: read-out: MED. It counts as functional.
In data set [5] the test system is MDR1. The experiment in a line: Apparent permeability across pig LLC-PK1 cells expressing MDR1. Type of data set: ADME, cell-based, Sus scrofa.
Data set [6] in a line: Metabolic stability in rat liver microsomes assessed as compound remaining at 1 uM after 10 mins by LCMS analysis. Type of data set: ADME, Microsome. The conditions noted are these: read-out: Activity. Summed up: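 Compound (1 μM) incubated at 37 °C with 0.5 mg/mL male pooled rat liver microsomes; NADPH added to start the reaction. Aliquots were taken at 0 and 10 min and quenched into ice-cold acetonitrile with internal standard, then centrifuged. Parent was monitored as the M+1 ion by ESI-LCMS in selected-ion mode. Percent remaining was taken as the 10 min/0 min signal ratio, corrected by internal-standard recovery.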
(Liver microsomes are a subcellular fraction often used to study metabolism.)

The nature of data set [7]: Oral bioavailability in rat at 10 mg/kg. It counts as ADME, organism-based. Particulars: in vivo.
The nature of data set [8]: Clearance in rat at […], iv and 10 mg/kg, po. The conditions noted are these: in vivo. It counts as ADME, organism-based.
Data set [9] is described as follows: Half life in rat at […], iv and 10 mg/kg, po. Particulars: in vivo. Type of data set: ADME, organism-based.
Data set [10] is described as follows: Volume of distribution in rat at […], iv and 10 mg/kg, po. The conditions noted are these: in vivo. Type of data set: ADME, organism-based.
Data set [11] is described as follows: Tmax in rat at […], iv and 10 mg/kg, po. It counts as ADME, organism-based. The conditions noted are these: in vivo.

SMILES strings stand for the structures. In brackets after ≈: the same amount, converted by molar mass.

Chain of Transient receptor potential cation channel subfamily V member 1 (Q8NER1 whole entry): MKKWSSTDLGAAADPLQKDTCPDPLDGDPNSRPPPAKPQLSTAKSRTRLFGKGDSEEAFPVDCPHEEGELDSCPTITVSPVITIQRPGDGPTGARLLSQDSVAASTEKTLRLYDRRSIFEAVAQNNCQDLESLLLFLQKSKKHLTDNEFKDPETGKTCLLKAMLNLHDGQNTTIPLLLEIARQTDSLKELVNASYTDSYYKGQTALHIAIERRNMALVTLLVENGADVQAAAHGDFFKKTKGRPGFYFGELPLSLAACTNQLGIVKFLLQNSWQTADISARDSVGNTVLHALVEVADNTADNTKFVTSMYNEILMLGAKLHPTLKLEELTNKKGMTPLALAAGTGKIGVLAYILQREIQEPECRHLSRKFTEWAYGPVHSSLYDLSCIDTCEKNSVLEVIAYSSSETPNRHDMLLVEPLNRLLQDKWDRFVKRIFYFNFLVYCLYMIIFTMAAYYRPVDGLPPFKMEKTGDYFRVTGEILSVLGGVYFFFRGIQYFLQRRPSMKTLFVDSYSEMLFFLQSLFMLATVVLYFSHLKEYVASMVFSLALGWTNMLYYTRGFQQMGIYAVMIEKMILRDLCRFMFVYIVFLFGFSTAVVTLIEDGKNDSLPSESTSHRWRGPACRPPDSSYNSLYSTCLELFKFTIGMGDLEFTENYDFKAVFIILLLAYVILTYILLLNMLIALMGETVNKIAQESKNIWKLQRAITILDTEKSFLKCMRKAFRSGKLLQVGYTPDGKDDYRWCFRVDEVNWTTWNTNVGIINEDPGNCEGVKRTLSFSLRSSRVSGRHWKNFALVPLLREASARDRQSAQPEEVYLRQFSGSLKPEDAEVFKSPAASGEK

In the case of `FC(F)(F)c1ccc(Nc2ncnc3nc(-c4ncccc4C(F)(F)F)ccc23)cc1`, the concentration for half-maximal inhibition (IC50) in data set [1] was 0.00083 µM. In data set [2], this compound registered a solubility at 4 h of 9 µg/mL (≈ 20.7 µM).

For the compound `FC(F)(F)c1ccc(Nc2ncnc3nc(-c4ncccc4C(F)(F)F)ncc23)cc1`, the IC50 in [1] is 0.665 µM. Further, the concentration in solution in [2] (solubility at 4 h) came to 4 µg/mL (≈ 9.17 µM).

In turn, `FC(F)(F)c1ccc(Nc2ncnc3cc(-c4ncccc4C(F)(F)F)ccc23)cc1` [NGD-8243] showed a half-life in data set [3] of 8 h. The minimal effective dose in data set [4] was determined as 0.1 mg/kg. Besides, the solubility at 4 h in data set [2] was found to be 16 µg/mL (≈ 36.8 µM). For the same compound, in data set [5], the Papp is 11 ×10⁻⁶ cm/s. The remaining at 10 min, 1 µM in data set [6] was found to be 93%.

Take `Cl.FC(F)(F)c1ccc(Nc2ncnc3cc(-c4ncccc4C(F)(F)F)ccc23)cn1`: the bioavailability in [7] was 65%. The compound further had a clearance in data set [8] of 22 mL/min/kg. Moreover, the concentration in solution in [2] (solubility at 4 h) was 35 µg/mL. In [9], this compound had a half-life of 4 h. This compound returned a Vd in data set [10] of 5.5 L/kg. In addition, in [6], the remaining at 10 min, 1 µM is 100%. The Tmax in data set [11] amounted to 4.7 h.

As a reminder, the IC50 is the point on the concentration scale where inhibition reaches its midpoint. A word on the solubility: it is the concentration that dissolves in the medium under given conditions. A higher solubility goes with much dissolved substance. By half-life is commonly meant the time in which the quantity being followed falls by half. Read a low half-life as rapid decline. By Papp is commonly meant a coefficient for how fast a substance crosses the barrier. For orientation: bioavailability means the share of a dose that reaches the circulation, judged against a reference dose that is usually intravenous. A higher bioavailability goes with much systemic uptake. The term Tmax denotes the time at which the peak concentration occurs.

These data come from ChEMBL document CHEMBL1156178, “Discovery of novel 6,6-heterocycles as transient receptor potential vanilloid (TRPV1) antagonists” (J Med Chem, 2010).
